Most compounds without a hit are left out; they make up all but 1.8% or so of the library.
M5 PAM: positive allosteric modulators of human muscarinic M5 receptor; CHO-K1 hM5, Fluo-8 calcium, ACh EC20 PAM; 0% = ACh EC20, 100% = ACh EC100; activation, % at 3 µM; 0.3% of 360,000 active;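 active means activation above the run cutoff, the mean activation of all test compounds plus 3 SD, cut at about 18% in these data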
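Probe or stimulus: acetylcholine, EC20 level; Assay system: human M5 receptor in CHO-K1 cells; Schedule: compound preincubation 140 s before EC20 acetylcholine addition; Technique: intracellular calcium via Fluo-8 fluorescence; Dosing: single-point, 3 µM nominal; Read-out basis: percent activation from peak-over-basal fluorescence ratio, scaled EC20-to-EC100 acetylcholine; Repeats: one well per compound, no replicates.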
M5 antag: CHRM5 antagonism in calcium assay; 0.59% of 360,000 active; CHO-hM5 cells, Fluo-8 calcium fluorescence, ACh EC80; P08912; AID 624040; inhibition, % at 3 µM;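 active means inhibition above a per-plate cutoff, the mean of that plate's test compounds plus 3 SD, cut at about 27% in these data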
M4 antag: CHRM4 antagonism in calcium assay; P08173; CHO-hM4 cells, ACh EC80, Fluo-8 calcium fluorescence; inhibition, % at 3 µM; 0.73% of 360,000 active;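 active means inhibition above its plate's cutoff, the mean inhibition of sample wells plus 3 SD, cut at about 27% in these data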
Target sequence (P08173 whole entry, looked up): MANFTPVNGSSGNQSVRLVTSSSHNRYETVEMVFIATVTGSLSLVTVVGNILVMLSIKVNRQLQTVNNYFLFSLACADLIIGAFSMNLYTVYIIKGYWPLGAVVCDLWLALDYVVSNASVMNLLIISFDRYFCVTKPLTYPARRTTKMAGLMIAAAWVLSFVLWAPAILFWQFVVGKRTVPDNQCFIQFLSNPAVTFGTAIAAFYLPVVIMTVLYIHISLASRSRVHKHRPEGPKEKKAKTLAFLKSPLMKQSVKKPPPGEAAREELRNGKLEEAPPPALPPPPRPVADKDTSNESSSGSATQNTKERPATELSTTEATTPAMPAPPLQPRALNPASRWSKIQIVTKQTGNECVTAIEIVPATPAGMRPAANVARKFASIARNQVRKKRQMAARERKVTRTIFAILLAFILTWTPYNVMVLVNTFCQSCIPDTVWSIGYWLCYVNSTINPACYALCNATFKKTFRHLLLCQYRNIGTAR
CHRM5 agonist: CHRM5 agonism in calcium assay; CHO-K1 hM5 cells, Fluo-8 calcium fluorescence; 0% DMSO wells, 100% maximal acetylcholine response; 0.19% of 360,000 active; activation, % at 3 µM; AID 624037;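 active means activation above the run's mean over test compounds plus 3 SD, cut at about 23% in these data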;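 further: signal is peak over basal fluorescence ratio across the kinetic read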
CHRM4 PAM: potentiates acetylcholine response at human M4 receptor; CHO-K1 hM4/Gqi5, Fluo-8 calcium fluorescence, ACh EC20; 0% = ACh EC20, 100% = maximal ACh; activation, % at 3 µM; 0.4% of 360,000 active; AID 624126;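 active means activation above its plate's cutoff, the mean activation of sample wells plus 3 SD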
M4 ag: CHRM4 agonism in calcium assay | CHO-K1 hM4/Gqi5, Fluo-8 calcium fluorescence; vehicle 0%, full acetylcholine response 100% | activation, % at 3 µM | AID 624127 | 0.14% of 360,000 active;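 active means activation above the run mean over all test wells plus 3 SD, cut at about 32% in these data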;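 further: peak over basal fluorescence ratio per well then scaled between controls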
Each line names hits and unclear results; the compound was inactive in the other large screens.

C/C(=N\Nc1ccc(C(F)(F)F)cn1)c1ccncc1	CHRM4 PAM 21
Cc1ccc(NC(=O)c2ccccc2NS(=O)(=O)c2ccc(F)cc2)cc1S(=O)(=O)N1CCCCC1	M5 antag 35
COc1cc(CC(NC(C)=O)C(=O)NC2CCN(c3nc(OC)nc(OC)n3)CC2)cc(OC)c1 (stereo not given)	none
Cc1c([C@@H]2C[C@H]3CN(Cc4cccc(Cl)c4)C(=O)[C@]34CCCN24)cnn1C	none
CN(C)CC/C=C1/c2ccccc2COc2ccc(CC(=O)O)cc21	none
Cc1cc(C)n(-c2nc(Nc3ccccc3)nc(-n3nc(C)cc3C)n2)n1	none
CCSc1nc(N)c(NC(=O)c2ccc(Br)o2)c(=O)[nH]1	none
CC(C)OC(=O)c1c(NC(=O)CCC(=O)O)sc2c1CCCCC2	CHRM4 PAM 21
CCn1c(C)cc(/C=C2\NC(=O)N(Cc3ccc(Cl)cc3)C2=O)c1C	M4 antag 31
Cc1ccc(C)c(S(=O)(=O)N2CCN(C(=O)Cn3cnc4c3c(=O)n(C)c(=O)n4C)CC2)c1	none
NC(=O)c1ccsc1NC(=O)COC(=O)CSc1ccc(Cl)cc1	M5 antag 31.5
O=C(COc1ccccc1)NC1CCCCC1	none
NS(=O)(=O)c1ccc(S(=O)(=O)NCCc2ccccc2)cc1	none
C[C@]12CC[C@H](O)CC1=CCC1C2CC[C@@]2(C)C1CC[C@@H]2NC(=O)[C@@H](N)Cc1cnc[nH]1 (stereo not given in full)	none
Cc1cc(C)n(-c2ccc(NC(=O)C3CCN(Cc4ccccn4)CC3)cc2)n1	CHRM4 PAM 22
Cc1ccc(/C=C/C(=O)c2cc(Br)ccc2OC(=O)c2ccco2)cc1	M5 PAM 21
CC(C(=O)Nc1ccc(F)c(F)c1F)N(C)Cc1cccs1 (stereo not given)	none
CC1CCCN(CC(=O)N2c3ccccc3Sc3ccccc32)C1 (stereo not given)	M5 antag 30, M4 antag 33
Cc1c(C(=O)N/N=C/c2ccc(N3CCOCC3)cc2)nc2ccccn12	none
COc1cccc(CNC(=O)C2Cc3cc(S(=O)(=O)N4CCCC4)ccc3N2C(C)=O)c1OC (stereo not given)	CHRM4 PAM 17.3
COc1cccc(-c2ccc(=O)n(CC(=O)Nc3ccc(C(=O)N4CCCC4)cc3)n2)c1	M5 PAM 19
CCOC(=O)C1(C)CCN1C(=O)c1ccccc1OC(F)(F)F (stereo not given)	none
CN(C)/C=C/c1onc(-c2c(F)cccc2Cl)c1C#N	M5 PAM 28
COc1ccc(C(=O)O/N=C2\CCS(=O)(=O)c3sccc32)cc1	M5 antag 35.9
Nc1c(C(=O)C2CC2)sc2nc(-c3ccccc3)cc(C(F)(F)F)c12	M5 PAM 20
COc1ccc(CNC(=O)C(c2ccc(C)o2)N(C(=O)c2csnn2)c2ccc(C(C)C)cc2)cc1 (stereo not given)	none
COc1ccc(N2CCN(c3ccc(NC(=O)c4ccc5c(c4)OCO5)cc3C#N)CC2)cc1	CHRM4 PAM 29
C[C@]12c3[nH]c4cc(-c5ccco5)ccc4c3CCN1C(=O)[C@@H](CC(=O)NCCC1=CCCCC1)C[C@@H]2C(=O)N1CCOCC1	none
O=C(c1ccc(Cl)cc1)N1CCOc2ccccc21	none
O=C1Nc2ccccc2-n2nnnc2C1N1CCN(c2ccc(C(F)(F)F)cc2[N+](=O)[O-])CC1 (stereo not given)	CHRM5 agonist 24
CCOC(=O)c1ccc(NC(=O)CN2C(=O)NC3(CCCCCCC3)C2=O)cc1	none
Nc1ncnc2c1ncn2[C@H]1C[C@H](O)[C@@H](COP(=O)(O)O)O1	M4 antag 30
CC(C)(C)c1ccc(OCCOc2ccc(C(C)(C)C)cc2NC=O)c(NC=O)c1	M5 antag 28.4, M4 antag 30.6
CSc1ccc(CC(=O)N2CCC(n3nccc3NC(=O)C3CC3)CC2)cc1	none
Cc1nn(-c2cc(N3CCNCC3)ccc2[N+](=O)[O-])c(=O)c2ccccc12	M5 PAM 19
Cn1c(N)c(C(=O)CSc2nc3ccccc3c(=O)n2CCCN2CCOCC2)c(=O)n(C)c1=O	none
COc1ccc(/C=N/OCC(=O)Nc2ccc3c(c2)OCO3)c(OC)c1	M4 antag 38
Cn1c(=O)c2nc(NCc3ccccc3)cnc2n(C)c1=O	none
CCOc1ccc(Nc2cc(C)nc3c(C)cccc23)cc1	M5 PAM 19.8
Cc1nnc2ccc(Oc3ccc(-c4ccccc4)cc3)nn12	M5 antag 34
COCCCNC(=O)/C(C#N)=C/c1c(N2CCN(c3ccc(OC)cc3)CC2)nc2c(C)cccn2c1=O	M5 antag 31.1
C=CCC1(CC=C)CCCN1C(=O)c1cc(COc2ccc(C)nc2)on1	M5 antag 50.7
Cc1nc2sc(C(=O)c3ccccc3)c(N)c2c(C)c1C	M4 antag 67, M4 ag 69
COc1ccc(C2CC3(CC(C)(C)NC(SC)=N3)Oc3cc(O)cc(C)c32)cc1 (stereo not given)	M4 ag 49
C/C(=N\NC(=O)CNC(=O)c1cccc(F)c1)c1ccc2ccccc2c1	M4 antag 40
COc1ccc(-n2ccc(=O)c(C(=O)O)n2)c(OC)c1	none
CCOC(=O)C1(CCOc2ccccc2)CCN(Cc2ccc(O)c(OCC)c2)CC1	M5 antag 31
CCCC[C@@H]1Cc2[nH][nH]c(=O)c2[C@H](c2cccc3ccccc23)O1	none
C=CCn1c(C)nnc1SCC(=O)Nc1cc(S(=O)(=O)N2CCCC2)ccc1Cl	none
CCNC(=S)Nc1ccc(OCc2nc3ccccc3s2)cc1	none
O=C(Cn1nc(C(=O)O)c2ccccc2c1=O)Nc1ccccc1C(F)(F)F	none
COc1ccc(NS(=O)(=O)c2c(C)cc(C)cc2C)cc1	M5 PAM 26
O=C(C1CC1)N1c2ccccc2Sc2ccccc21	none
Cc1cc2occ(CC(=O)N(C)CC(=O)Nc3ccc(F)cc3)c2cc1C	none
COc1ccccc1N1CCN(C(=O)c2ccc3noc(-c4ccccc4)c3c2)CC1	CHRM5 agonist 24.9
CC(C)(C)OC(=O)C[C@H]1C/C=C\C[C@@H](CC(=O)NCCO)C(=O)NC[C@@H](c2ccccc2)OC1=O	none
CNC(=S)N1CCC(NC(=O)C(Cc2ccc(OC)cc2)NC(C)=O)CC1 (stereo not given)	none
Nc1nc2cc3c(cc2cc1C(=O)NCc1ccc(F)cc1)OCO3	M5 antag 27
CN1C(=O)CC(C(=O)Nc2ccccc2F)SC1=Nc1ccc2c(c1)OCO2 (stereo not given)	none
CC1C(=O)N2CCCc3cc(S(=O)(=O)Nc4ccccc4C(N)=O)cc1c32 (stereo not given)	none
COc1ccc(S(=O)(=O)Nc2ccc3c(c2)OCO3)cc1OC	none
O=C(c1cccc(Cl)c1)N1CCCC(C(=O)N2CCN(c3ccccc3)CC2)C1 (stereo not given)	none
O=C(C1CCN(S(=O)(=O)N2CCC3(CC2)OCCO3)CC1)N1CCc2ccccc2C1	none

Source: PubChem (The Scripps Research Institute Molecular Screening Center)
